Measurements published in ChEMBL document CHEMBL1132971, “New azolidinediones as inhibitors of protein tyrosine phosphatase 1B with antihyperglycemic properties” (J Med Chem, 2000).

How the values were obtained:
[1] = biological target: T1, Tyrosine-protein phosphatase non-receptor type 1 (Rattus norvegicus) (UniProt P20417); assay: Inhibition of PTPase activity using recombinant r-PTP1B as the enzyme and IR-triphosphopeptide as substrate at 50 uM
T1 sequence (whole entry): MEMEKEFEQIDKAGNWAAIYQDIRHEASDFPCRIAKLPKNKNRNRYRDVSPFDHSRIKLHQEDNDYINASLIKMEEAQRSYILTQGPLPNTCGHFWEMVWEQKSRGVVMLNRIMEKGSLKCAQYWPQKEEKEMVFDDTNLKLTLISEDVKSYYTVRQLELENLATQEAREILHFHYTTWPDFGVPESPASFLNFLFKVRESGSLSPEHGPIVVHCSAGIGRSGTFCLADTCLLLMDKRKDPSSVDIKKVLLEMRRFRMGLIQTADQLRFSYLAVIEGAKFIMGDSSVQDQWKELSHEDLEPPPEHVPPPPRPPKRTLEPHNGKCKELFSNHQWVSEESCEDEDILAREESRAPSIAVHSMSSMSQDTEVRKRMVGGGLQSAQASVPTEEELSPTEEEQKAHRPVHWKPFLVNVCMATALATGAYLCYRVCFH
Summary of the method: (§1)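 Rat recombinant PTP1B in 33 mM TRIS-HCl, 2 mM EDTA, 50 mM β-mercaptoethanol, pH 7.4 (about 1000-2000 nmol/min/mg). Preincubated 10 min at 37 °C with or without compound in HEPES buffer pH 7.4. Released phosphate read by malachite green-ammonium molybdate at 650 nm against a phosphate standard. Quadruplicates. IC50 by four-parameter logistic fit.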

[2] = biological target: T1, Tyrosine-protein phosphatase non-receptor type 1 (Rattus norvegicus); assay: Inhibition of PTPase (PTP1B) activity in rat hepatic membrane at 50 uM concentration, using pNPP as the substrate; assay type: cell membranes; conditions: Liver
Summary of the method: (§2)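 Liver membranes from male Sprague-Dawley rats (100-150 g), about 30 µg protein per well. Preincubated 10 min at 37 °C with compound in 1.25% DMSO in 50 mM HEPES pH 7.4. Then 6.33 mM pNPP for 30 min at 37 °C, stopped with NaOH. p-Nitrophenol read at 410 nm. Run in triplicate. Reported as percent of untreated control.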

[3] = biological target: T2, Tyrosine-protein phosphatase non-receptor type 1 (Rattus norvegicus, UniProt P20417); assay: Inhibition of PTPase activity using recombinant r-PTP1B as the enzyme and IR-triphosphopeptide as substrate; summary of the method: as §1
T2 sequence (P20417 whole entry): T1 sequence (whole entry)

Mus musculus = assay: Evaluated in vivo for their ability to decrease plasma glucose levels in diabetic C57BL/KsJ db/db mouse at a dose 100 mg/kg/day.; assay type: functional
Summary of the method: (§3)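 Diabetic db/db or ob/ob mice dosed orally once daily for 4 days. Plasma glucose and insulin reported as percent change from a vehicle-treated group. 4-6 mice per group. Significance set at p < 0.05 or p < 0.01 versus vehicle; NS means generally less than -15% change.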

[4] = biological target: T3, Tyrosine-protein phosphatase non-receptor type 1 (Mus musculus) (UniProt P35821); assay: Ability to decrease plasma insulin levels in mouse at a dose 100 mg/kg/day; assay type: functional, organism-based; summary of the method: as §3
T3 sequence (whole entry): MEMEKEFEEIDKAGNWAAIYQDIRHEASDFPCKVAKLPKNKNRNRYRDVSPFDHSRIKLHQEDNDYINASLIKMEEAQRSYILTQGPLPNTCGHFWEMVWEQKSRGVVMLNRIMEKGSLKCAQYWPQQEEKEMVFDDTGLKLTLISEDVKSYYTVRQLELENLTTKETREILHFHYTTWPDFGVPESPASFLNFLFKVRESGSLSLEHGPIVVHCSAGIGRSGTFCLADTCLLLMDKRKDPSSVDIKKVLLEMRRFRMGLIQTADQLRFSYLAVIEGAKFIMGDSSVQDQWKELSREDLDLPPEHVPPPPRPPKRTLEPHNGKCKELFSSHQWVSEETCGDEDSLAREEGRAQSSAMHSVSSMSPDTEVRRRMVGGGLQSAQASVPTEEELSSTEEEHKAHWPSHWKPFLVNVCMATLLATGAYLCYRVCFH

[5] = biological target: T3, Tyrosine-protein phosphatase non-receptor type 1 (Mus musculus); assay: In vivo ability to decrease plasma glucose levels in diabetic C57BL/KsJ ob/ob mouse at a dose 100 mg/kg/day; assay type: functional, organism-based; summary of the method: as §3
[6] = biological target: T2, Tyrosine-protein phosphatase non-receptor type 1; assay: Inhibition of PTPase activity using recombinant r-PTP1B and IR-triphosphopeptide as substrate; ND is no data.; summary of the method: as §1
[7] = biological target: T1, Tyrosine-protein phosphatase non-receptor type 1 (Rattus norvegicus); assay: Inhibition of Protein-tyrosine phosphatase 1B activity in rat hepatic membrane at a concentration of 50 uM using pNPP as the substrate; assay type: cell membranes; conditions: Liver; summary of the method: as §2

| inhibition [2] | IC50 [3] [µM] | Decrease [4] | Decrease [5] | SMILES | also measured |
| --- | --- | --- | --- | --- | --- |
| 49% | – | – | – | COc1cc(OCc2nc(-c3ccc(C(F)(F)F)cc3)oc2C)cc(/C(C)=C/Cn2oc(=O)[nH]c2=O)c1 | inhibition [1]: 12% |
| 64% | 12 | – | – | C/C(=C\Cn1oc(=O)[nH]c1=O)c1cccc(COc2cc(C(F)(F)F)cc(C(F)(F)F)c2)c1 | – |
| – | 13 | Not significant | Not significant | C/C(=C\CN1CC(=O)NC1=O)c1cccc(OCc2nc(-c3ccc(C(F)(F)F)cc3)oc2C)c1 | – |
| Not significant | 43 | Not significant | Not significant | C/C(=C\Cn1oc(=O)[nH]c1=O)c1ccccc1OCc1nc(-c2ccc(C(F)(F)F)cc2)oc1C | – |
| 62% | 10 | – | – | CCCC/C(=C\Cn1oc(=O)[nH]c1=O)c1cccc(Oc2ccc(OC)cc2)c1 | – |
| 31% | – | – | – | Cc1oc(-c2ccc(C(F)(F)F)cc2)nc1COc1ccc2c(c1)C=C/C2=C\Cn1oc(=O)[nH]c1=O | inhibition [1]: 83% |
| 23% | – | Not significant | Not significant | Cc1oc(-c2ccccc2)nc1COc1cccc(C#CC(C)n2oc(=O)[nH]c2=O)c1 (stereo unspecified) | – |
| 62% | 13 | – | – | CCCC/C(=C\Cn1oc(=O)[nH]c1=O)c1cccc(Oc2ccc(C)cc2)c1 | – |
| 32% | 19 | Not significant | Not significant | C/C(=C\Cn1oc(=O)[nH]c1=O)c1cccc(OCc2coc(-c3ccc(C(F)(F)F)cc3)n2)c1 | – |
| – | 1.3 | – | – | CCCCc1oc2ccccc2c1Cc1cccc(/C(C)=C/Cn2oc(=O)[nH]c2=O)c1 | – |
| 14% | – | – | – | Cc1oc(-c2ccc(C(F)(F)F)cc2)nc1COc1ccc2oc(Cn3oc(=O)[nH]c3=O)cc2c1 | IC50 [6]: Not significant |
| – | – | – | – | C/C(=C\Cn1oc(=O)[nH]c1=O)c1cccc(OCc2nc(-c3ccccc3)oc2C)c1 (stereo in doubt; 67) | inhibition [7]: 25% |
| 56% | – | Not significant | Not significant | COc1ccc(/C(=C\Cn2oc(=O)[nH]c2=O)c2cccc(OCc3nc(-c4ccc(C(F)(F)F)cc4)oc3C)c2)cc1 | inhibition [1]: 34% |
| 38% | – | Not significant | Not significant | C/C(=C\C(C)n1oc(=O)[nH]c1=O)c1cccc(OCc2nc(-c3ccc(C(F)(F)F)cc3)oc2C)c1 (stereo unspecified) | Decrease (Mus musculus): 16% |
| – | 4.1 | – | – | C/C(=C\Cn1oc(=O)[nH]c1=O)c1cccc(OCc2cc(C(F)(F)F)cc(C(F)(F)F)c2)c1 | – |
| 20% | 16 | – | – | C/C(=C\Cn1oc(=O)[nH]c1=O)c1cccc(OCc2ccc3c(Cl)cccc3c2)c1 | – |
| – | – | – | – | C/C(=C\Cn1oc(=O)[nH]c1=O)c1cccc(OCc2nc(-c3ccccc3)oc2C)c1 (stereo in doubt; 49) | inhibition [7]: 35% |
| 63% | 2 | – | – | CCCC/C(=C\Cn1oc(=O)[nH]c1=O)c1cccc(Oc2ccccc2)c1 | – |
| 51% | – | Not significant | Not significant | Cc1oc(-c2ccc(C(F)(F)F)cc2)nc1COc1cccc(C2(C)CC2Cn2oc(=O)[nH]c2=O)c1 (stereo unspecified) | inhibition [1]: 1% |
| 66% | – | Not significant | Not significant | Cc1oc(-c2ccc(C(F)(F)F)cc2)nc1COc1cccc(/C(=C/Cn2oc(=O)[nH]c2=O)C2CCCCC2)c1 | inhibition [1]: 49% |
| 20% | – | – | – | CC1(COc2ccc(CC3SC(=O)NC3=O)cc2)CCCCC1 (stereo unspecified) [CIGLITAZONE] | Decrease (Mus musculus): 32% |
| 17% | 3 | – | – | C/C(=C\Cn1oc(=O)[nH]c1=O)c1cccc(OCc2noc(-c3ccccc3)n2)c1 | – |

| SMILES | inhibition [2] | IC50 [3] [µM] | Decrease [4] | Decrease [5] | also measured |
| --- | --- | --- | --- | --- | --- |
| C/C(Cn1oc(=O)[nH]c1=O)=C(/C)c1cccc(OCc2nc(-c3ccc(C(F)(F)F)cc3)oc2C)c1 | 47% | – | – | – | Decrease (Mus musculus): 20% |
